Screens deposited in PubChem BioAssay by several laboratories.
Only some compounds are listed: those with a hit (about 3.8% of all), similar ones and a draw of the others.
MPTP inh: permeability transition pore inhibition. actives 1.4% (n = 360,000). isolated mouse mitochondria, Ca2+ swelling absorbance, 30 min. inhibition, % at 10 µM. AID 602449;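 active = inhibition of 50% or more, scaled per plate between neutral and stimulator controls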
T cell modulator: modulates CD8 T cell binding to vesicles. actives 0.068% (n = 330,000). response (vesicle binding), % at 7 µM. 2C CD8+ T cell-vesicle binding, flow cytometry; active compounds read low;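 active = response, share of CD8 T cells binding vesicles, and their 90th percentile fluorescence all below set limits, cut at about 80% in these data, passing the limit was not always enough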;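 note: values below 100% mean blocked vesicle binding to the CD8+ T cells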
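Material: murine 2C transgenic CD8+ T lymphocytes / Also added: QL9-peptide-loaded Drosophila micro-vesicles bearing Ld, ICAM-1 and B7-1 / Schedule: binding step 1.5 h, 37 °C, antibody labelling 20 min, ice / Signal: flow cytometry, PE anti-B7-1 (FL2) versus Alexa647 anti-CD8 (FL8), PFA-fixed / Evaluation: percent CD8+ FL2 mean versus row control / Benchmarks: naked versus QL9-loaded vesicles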
V-ATPase pHluor: regulators of yeast V-ATPase proton transport; S. cerevisiae, pHLuorin cytosolic pH fluorescence; response, % at 10 µM; actives 0.37% (n = 350,000); in the data active = response mostly above about 7.3%, no sharp cut-off; inactive = mostly below about 5.4%; note: actives read high
rCAG binder: molecules binding r(CAG) RNA repeats. r(CAG) RNA repeat, TO-PRO-1 dye displacement fluorescence. inhibition, % at 3 µM. actives 1.3% (n = 370,000). AID 651821;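 active = inhibition above the plate cutoff, the mean of all test compounds on that plate plus 3 SD, cut at about 35% in these data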;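 note: higher means more dye released from RNA so lower well fluorescence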
Beta2AR agonist: human beta-2 adrenergic receptor agonism by FAP; P07550; Am2.2-beta2AR cells, FAP receptor internalization, flow cytometry; response, % (concentration not given with the values); actives 0.43% (n = 340,000); AID 504454;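 active = response above a set limit, near 3 SD of response in nonfluorescent compounds, cut at about 42% in these data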
Target sequence (P07550 whole entry, looked up): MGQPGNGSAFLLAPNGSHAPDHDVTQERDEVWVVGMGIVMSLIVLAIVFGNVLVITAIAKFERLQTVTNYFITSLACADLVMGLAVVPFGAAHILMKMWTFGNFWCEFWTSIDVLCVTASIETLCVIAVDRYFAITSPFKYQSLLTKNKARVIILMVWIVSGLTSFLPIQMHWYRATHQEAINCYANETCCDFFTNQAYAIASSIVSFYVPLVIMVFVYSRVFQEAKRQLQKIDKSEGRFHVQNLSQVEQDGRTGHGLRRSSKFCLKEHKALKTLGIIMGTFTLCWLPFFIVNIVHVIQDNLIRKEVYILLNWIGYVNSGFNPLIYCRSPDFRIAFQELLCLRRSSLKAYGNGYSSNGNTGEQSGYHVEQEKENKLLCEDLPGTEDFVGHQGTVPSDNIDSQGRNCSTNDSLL
Granule exo inh: lytic granule exocytosis inhibition; AID 651702; TALL-104 LAMP-1 surface exposure, flow cytometry; cells stimulated with thapsigargin and PMA; inhibition, % at 10 µM; actives 0.66% (n = 360,000);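 active = inhibition above about 55%, limit read from the data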
VATPase regulator: regulators of yeast V-ATPase proton transport; S. cerevisiae pHLuorin cytosolic pH; shares compounds with V-ATPase pHluor; response, % at 10 µM; AID 602197; actives 2% (n = 980); in the data active = response above about 24%
Each line names hits and unclear results; the compound was inactive in the other large screens (follow-up assays come after a bar, where shown).

COc1cc2c(=O)c(-c3ccc(O)cc3)coc2cc1OC1OC(CO)C(O)C(O)C1O (stereo not drawn)	V-ATPase pHluor 9.6 (no result: T cell modulator) | VATPase regulator inactive
CC(c1ccccc1)C1C(C#N)=C(N)OC2=C1C(=O)CC(C)(C)C2 (stereo not drawn)	V-ATPase pHluor 11, Granule exo inh 75 | VATPase regulator inactive
NC(N)=NN=C1c2ccccc2-c2ccccc21	V-ATPase pHluor 201 (no result: Beta2AR agonist) | VATPase regulator inactive
CCOC(=O)C1C(=O)N(O)CC1c1cccc(Oc2ccccc2)c1 (stereo not drawn)	V-ATPase pHluor 13 | VATPase regulator inactive
C=CCN(CC#Cc1ccccc1)Cc1ccc(OC)cc1	none (no result: MPTP inh, T cell modulator, V-ATPase pHluor, Beta2AR agonist, Granule exo inh)
Cc1ccc(Nc2c([N+](=O)[O-])c(=O)oc3ccccc23)cc1	none
COc1ccc(C(=O)C2(C(=O)NCc3ccccc3)CC(c3ccccn3)=NO2)cc1 (stereo not drawn)	none (no result: MPTP inh, T cell modulator, V-ATPase pHluor, Beta2AR agonist, Granule exo inh)
O=C(c1ccccc1)N1CN2CN(C(=O)c3ccccc3)CC([N+](=O)[O-])(C2)C1	V-ATPase pHluor 46 | VATPase regulator inactive
Cc1nnc(SCC(=O)N2CCCCCC2)n(N)c1=O	V-ATPase pHluor 8.0 | VATPase regulator inactive
CCOC(=O)c1nc2c(ccc3ccccc32)cc1C	none | VATPase regulator inactive
N#CCCCc1cn(-c2cccc(-c3noc4c3C(=O)N(CC(=O)N3CCOCC3)CC4)c2)nn1	none (no result: MPTP inh, T cell modulator, V-ATPase pHluor, Beta2AR agonist, Granule exo inh)
N#CCC[C@H]1CC[C@]2(CCCN(Cc3ccc(Br)cc3)C2)O1	none (no result: MPTP inh, T cell modulator, V-ATPase pHluor, Beta2AR agonist, Granule exo inh)
Cc1nnc(SCC(=O)Nc2sc3c(c2C#N)CCCC3)[nH]c1=O	none
Cc1ccc(S(=O)(=O)NCCC(=O)NC2CCC(C)CC2)cc1 (stereo not drawn)	none
O=C(O)c1ccc(/C=N/N2CCN(C3c4ccccc4-c4ccccc43)CC2)cc1	V-ATPase pHluor 19 | VATPase regulator 46
COCCN(Cc1ccccc1)C(=O)c1c(C)nn(-c2ccccc2)c1C	V-ATPase pHluor 9.2 | VATPase regulator inactive
COc1ccccc1CNC(=O)C1CCN(c2ncnc3c2nc2n3CCCCC2)CC1	V-ATPase pHluor 12 | VATPase regulator inactive
CC(=O)N1N=C(c2ccccc2)OC1(C)CC(=O)Nc1ccccc1 (stereo not drawn)	V-ATPase pHluor 8.3 | VATPase regulator inactive
C=CC[C@@]1(c2ccccc2)Oc2ccccc2-c2nc3ccccc3nc21	none (no result: MPTP inh, T cell modulator, V-ATPase pHluor, Beta2AR agonist, Granule exo inh)
CC1CC(C)CN(C(=O)CN2C(=O)NC3(CCCCCC3)C2=O)C1 (stereo not drawn)	V-ATPase pHluor 12 | VATPase regulator inactive
Nc1nc2c(ncn2[C@@H]2O[C@H](C(=O)NCC3CCCCC3)[C@@H](O)[C@H]2O)c(=O)[nH]1	none (no result: MPTP inh, T cell modulator, V-ATPase pHluor, Beta2AR agonist, Granule exo inh)
CCc1c(O)nc(SCC(=O)Nc2ccccc2OC)n(-c2ccccc2C)c1=O	none
CC1=C(C(N)=O)C(c2cccc(O)c2)n2nc(CCCO)nc2N1 (stereo not drawn)	V-ATPase pHluor 7.2 | VATPase regulator inactive
Cc1ccc2nc(N(CCCN(C)C)C(=O)c3ccc(S(=O)(=O)N4CCc5ccccc5C4)cc3)sc2c1	none
CCOc1cccc(-c2nnc3n2N=C(c2ccc(OC)cc2)CS3)c1	none (no result: MPTP inh, T cell modulator, V-ATPase pHluor, Beta2AR agonist, Granule exo inh)
O=S(=O)(c1ccccc1F)n1c(CN2CCOCC2)nc2ccccc21	none (no result: MPTP inh, T cell modulator, V-ATPase pHluor, Beta2AR agonist, Granule exo inh)
CCN(C)C(=O)CN1C(=O)C2CCCCN2C(=O)c2ccccc21 (stereo not drawn)	none (no result: MPTP inh, T cell modulator, V-ATPase pHluor, Beta2AR agonist, Granule exo inh)
O=C(Nc1ccc([N+](=O)[O-])cc1)c1ccccc1F	V-ATPase pHluor 15 | VATPase regulator inactive
O=C(CNc1cccc(Cl)c1)NNC(=S)NCc1ccccc1	none
Cc1c(Cl)cccc1NC(=S)NCCC(C)C	none
C[C@H](CO)N1C[C@H](C)[C@@H](CN(C)S(=O)(=O)c2ccc(F)cc2)Oc2c(NC(=O)NC3CCCCC3)cccc2C1=O	V-ATPase pHluor 13 | VATPase regulator inactive
O=C(Nc1cccc(C(F)(F)F)c1)c1cccnc1N1CCN(c2ccccc2)CC1	V-ATPase pHluor 12 | VATPase regulator inactive
